In ChEMBL document CHEMBL1129260, “Evaluation of the stability and animal biodistribution of gadolinium (III) benzylamine-derivatized diethylenetriaminepentaacetic acid” (J Med Chem, 1996):

Legend:
Conditions in all cases: in vivo
Rattus norvegicus [1] = species: Rattus norvegicus; assay: Biodistribution of In-LDTA (conjugated with mannoseBSA) protein using [111In]- in mature female Sprague-Dawley rat liver after injecting for 24 hour.; type: ADME, organism-based
Outline: (§1)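 SCN-LDTPA was coupled (pH 9 bicine, 24 h, RT) to BSA, mannosylated BSA or galactosylated BSA and FPLC-purified. The conjugate (400 μg) was labeled with 340 μCi 111In acetate at pH 5.5 for 45 min and gel-filtered. Mature female Sprague-Dawley rats received 19 μg of conjugate; four rats per time point. Blood, liver, bone, kidney and colon were taken and reported as %ID/organ.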

Rattus norvegicus [2] = species: Rattus norvegicus; assay: Biodistribution of Gd-LDTA (conjugated with mannose BSA) protein using [111In]- in mature female Sprague-Dawley rat colon after injecting for 4 hour.; type: ADME, organism-based
Outline: (§2)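 Conjugate of SCN-LDTPA with BSA, mannosylated BSA or galactosylated BSA (10 equiv chelate, pH 9 bicine, RT 24 h; FPLC-purified) was labelled with 340 μCi 111In acetate at pH 5.5 for 45 min. It was then gel-filtered (Biospin-6) and checked for purity by FPLC. Mature female Sprague-Dawley rats received 19 μg of conjugate. Four rats per time point (1, 4, 24, 48 h) were killed; blood, liver, bone, kidney and colon were taken and %ID/organ was calculated.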

Rattus norvegicus [3] = species: Rattus norvegicus; assay: Biodistribution of Gd-DTA (conjugated with BSA)protein using [111In]- in mature female Sprague-Dawley rat bone after injecting for 4 hour.; type: ADME, organism-based, Bone element; outline: as §2
Rattus norvegicus [4] = species: Rattus norvegicus; assay: Biodistribution of Gd-LDTA (conjugated with galactose BSA) protein using [111In]- in mature female Sprague-Dawley rat liver after injecting for 48 hour.; type: ADME, organism-based; outline: as §2
Rattus norvegicus [5] = species: Rattus norvegicus; assay: Biodistribution of In-LDTA (conjugated with mannoseBSA) protein using [111In]- in mature female Sprague-Dawley rat bone after injecting for 4 hour.; type: ADME, organism-based, Bone element; outline: as §1
Rattus norvegicus [6] = species: Rattus norvegicus; assay: Biodistribution of In-LDTA (conjugated with BSA) protein using [111In]- in mature female Sprague-Dawley rat bone after injecting for 4 hour.; type: ADME, organism-based, Bone element; outline: as §1
Rattus norvegicus [7] = species: Rattus norvegicus; assay: Biodistribution of In-LDTA (conjugated with galactose BSA)protein using [111In]- in mature female Sprague-Dawley rat colon after injecting for 1 hour.; type: ADME, organism-based; outline: as §1
Rattus norvegicus [8] = species: Rattus norvegicus; assay: Biodistribution of Gd-LDTA (conjugated with mannose BSA) protein using [111In]- in mature female Sprague-Dawley rat liver after injecting for 1 hour.; type: ADME, organism-based
Rattus norvegicus [9] = species: Rattus norvegicus; assay: Biodistribution of Gd-LDTA (conjugated with mannose BSA) protein using [111In]- in mature female Sprague-Dawley rat bone marrow after injecting for 24 hour.; type: ADME, organism-based
Rattus norvegicus [10] = species: Rattus norvegicus; assay: Biodistribution of Gd-DTA (conjugated with BSA)protein using [111In]- in mature female Sprague-Dawley rat liver after injecting for 24 hour.; type: ADME, organism-based; outline: as §2
Rattus norvegicus [11] = species: Rattus norvegicus; assay: Biodistribution of Gd-LDTA (conjugated with galactose BSA) protein using [111In]- in mature female Sprague-Dawley rat bone marrow after injecting for 1 hour.; type: ADME, organism-based
Rattus norvegicus [12] = species: Rattus norvegicus; assay: Biodistribution of In-LDTA (conjugated with mannoseBSA)protein using [111In]- in mature female Sprague-Dawley rat blood after injecting for 4 hour.; type: ADME, organism-based; outline: as §1
Rattus norvegicus [13] = species: Rattus norvegicus; assay: Biodistribution of In-LDTA (conjugated with mannoseBSA) protein using [111In]- in mature female Sprague-Dawley rat bone after injecting for 24 hour.; type: ADME, organism-based, Bone element; outline: as §1
Rattus norvegicus [14] = species: Rattus norvegicus; assay: Biodistribution of In-LDTA (conjugated with mannoseBSA) protein using [111In]- in mature female Sprague-Dawley rat colon after injecting for 24 hour.; type: ADME, organism-based; outline: as §1
Rattus norvegicus [15] = species: Rattus norvegicus; assay: Biodistribution of In-LDTA (conjugated with mannoseBSA)protein using [111In]- in mature female Sprague-Dawley rat blood after injecting for 1 hour.; type: ADME, organism-based; outline: as §1
Rattus norvegicus [16] = species: Rattus norvegicus; assay: Biodistribution of In-LDTA (conjugated with mannoseBSA) protein using [111In]- in mature female Sprague-Dawley rat liver after injecting for 4 hour.; type: ADME, organism-based; outline: as §1
Rattus norvegicus [17] = species: Rattus norvegicus; assay: Biodistribution of Gd-LDTA (conjugated with galactose BSA) protein using [111In]- in mature female Sprague-Dawley rat colon after injecting for 4 hour.; type: ADME, organism-based; outline: as §2
Rattus norvegicus [18] = species: Rattus norvegicus; assay: Biodistribution of Gd-DTA (conjugated with BSA)protein using [111In]- in mature female Sprague-Dawley rat liver after injecting for 48 hour.; type: ADME, organism-based; outline: as §2
Rattus norvegicus [19] = species: Rattus norvegicus; assay: Biodistribution of In-LDTA (conjugated with BSA) protein using [111In]- in mature female Sprague-Dawley rat bone after injecting for 48 hour.; type: ADME, organism-based, Bone element; outline: as §1
Rattus norvegicus [20] = species: Rattus norvegicus; assay: Biodistribution of In-LDTA (conjugated with galactose BSA)protein using [111In]- in mature female Sprague-Dawley rat bone after injecting for 48 hour.; type: ADME, organism-based, Bone element; outline: as §1
Rattus norvegicus [21] = species: Rattus norvegicus; assay: Biodistribution of Gd-DTA (conjugated with BSA)protein using [153Gd]- in mature female Sprague-Dawley rat bone after injecting for 48 hour.
Rattus norvegicus [22] = species: Rattus norvegicus; assay: Biodistribution of In-LDTA (conjugated with mannoseBSA) protein using [111In]- in mature female Sprague-Dawley rat kidney after injecting for 4 hour.; type: ADME, organism-based; outline: as §1
Rattus norvegicus [23] = species: Rattus norvegicus; assay: Biodistribution of In-LDTA (conjugated with mannoseBSA) protein using [111In]- in mature female Sprague-Dawley rat bone after injecting for 48 hour.; type: ADME, organism-based, Bone element; outline: as §1
Rattus norvegicus [24] = species: Rattus norvegicus; assay: Biodistribution of In-LDTA (conjugated with galactose BSA)protein using [111In]- in mature female Sprague-Dawley rat kidney after injecting for 1 hour.; type: ADME, organism-based; outline: as §1
Rattus norvegicus [25] = species: Rattus norvegicus; assay: Biodistribution of Gd-LDTA (conjugated with mannose BSA) protein using [111In]- in mature female Sprague-Dawley rat bone after injecting for 1 hour.; type: ADME, organism-based, Bone element; outline: as §2
Rattus norvegicus [26] = species: Rattus norvegicus; assay: Biodistribution of Gd-LDTA (conjugated with galactose BSA) protein using [111In]- in mature female Sprague-Dawley rat bone marrow after injecting for 4 hour.; type: ADME, organism-based
Rattus norvegicus [27] = species: Rattus norvegicus; assay: Biodistribution of Gd-LDTA (conjugated with galactose BSA) protein using [111In]- in mature female Sprague-Dawley rat kidney after injecting for 24 hour.; type: ADME, organism-based; outline: as §2
Rattus norvegicus [28] = species: Rattus norvegicus; assay: Biodistribution of Gd-LDTA (conjugated with mannose BSA) protein using [111In]- in mature female Sprague-Dawley rat kidney after injecting for 96 hour.; type: ADME, organism-based
Rattus norvegicus [29] = species: Rattus norvegicus; assay: Biodistribution of In-LDTA (conjugated with BSA) protein using [111In]- in mature female Sprague-Dawley rat blood after injecting for 24 hour.; type: ADME, organism-based; outline: as §1
Rattus norvegicus [30] = species: Rattus norvegicus; assay: Biodistribution of Gd-DTA (conjugated with BSA)protein using [111In]- in mature female Sprague-Dawley rat bone marrow after injecting for 1 hour.; type: ADME, organism-based
Rattus norvegicus [31] = species: Rattus norvegicus; assay: Biodistribution of Gd-DTA (conjugated with BSA)protein using [153Gd]- in mature female Sprague-Dawley rat bone marrow after injecting for 4 hour.
Rattus norvegicus [32] = species: Rattus norvegicus; assay: Biodistribution of Gd-LDTA (conjugated with galactose BSA) protein using [111In]- in mature female Sprague-Dawley rat bone after injecting for 24 hour.; type: ADME, organism-based, Bone element; outline: as §2
Rattus norvegicus [33] = species: Rattus norvegicus; assay: Biodistribution of In-LDTA (conjugated with galactose BSA)protein using [111In]- in mature female Sprague-Dawley rat liver after injecting for 24 hour.; type: ADME, organism-based; outline: as §1
Rattus norvegicus [34] = species: Rattus norvegicus; assay: Biodistribution of In-LDTA (conjugated with galactose BSA)protein using [111In]- in mature female Sprague-Dawley rat kidney after injecting for 4 hour.; type: ADME, organism-based; outline: as §1
Rattus norvegicus [35] = species: Rattus norvegicus; assay: Biodistribution of Gd-LDTA (conjugated with galactose BSA) protein using [111In]- in mature female Sprague-Dawley rat bone after injecting for 48 hour.; type: ADME, organism-based, Bone element; outline: as §2
Rattus norvegicus [36] = species: Rattus norvegicus; assay: Biodistribution of In-LDTA (conjugated with mannoseBSA) protein using [111In]- in mature female Sprague-Dawley rat kidney after injecting for 48 hour.; type: ADME, organism-based; outline: as §1

## Nc1ccc(CC(C(=O)O)N(CCN(CC(=O)O)CC(=O)O)CCN(CC(=O)O)CC(=O)O)cc1 (stereo unspecified)
Rattus norvegicus [1]
  ID/organ: 75.2%
Rattus norvegicus [2]
  ID/organ: 0.327%
Rattus norvegicus [3]
  ID/organ: 22.3%
Rattus norvegicus [4]
  ID/organ: 34.8%
Rattus norvegicus [5]
  ID/organ: 10.1%
Rattus norvegicus [6]
  ID/organ: 19.1%
Rattus norvegicus [7]
  ID/organ: 0.0098%
Rattus norvegicus [8]
  ID/organ: 70.2%
Rattus norvegicus [9]
  ID/organ: 2.13%
Rattus norvegicus [10]
  ID/organ: 20%
Rattus norvegicus [11]
  ID/organ: 0.031%
Rattus norvegicus [12]
  ID/organ: 0.149%
Rattus norvegicus [13]
  ID/organ: 8.9%
Rattus norvegicus [14]
  ID/organ: 0.732%
Rattus norvegicus [15]
  ID/organ: 0.255%
Rattus norvegicus [16]
  ID/organ: 87.6%
Rattus norvegicus [17]
  ID/organ: 4.09%
Rattus norvegicus [18]
  ID/organ: 17.4%
Rattus norvegicus [19]
  ID/organ: 25.9%
Rattus norvegicus [20]
  ID/organ: 0.29%
Rattus norvegicus [21]
  ID/organ: 35.9%
Rattus norvegicus [22]
  ID/organ: 0.244%
Rattus norvegicus [23]
  ID/organ: 9.84%
Rattus norvegicus [24]
  ID/organ: 0.0446%
Rattus norvegicus [25]
  ID/organ: 15.6%
Rattus norvegicus [26]
  ID/organ: 0.109%
Rattus norvegicus [27]
  ID/organ: 0.14%
Rattus norvegicus [28]
  ID/organ: 0.405%
Rattus norvegicus [29]
  ID/organ: 10.8%
Rattus norvegicus [30]
  ID/organ: 1.19%
Rattus norvegicus [31]
  ID/organ: 1.75%
Rattus norvegicus [32]
  ID/organ: 7.01%
Rattus norvegicus [33]
  ID/organ: 65.4%
Rattus norvegicus [34]
  ID/organ: 0.0688%
Rattus norvegicus [35]
  ID/organ: 8.7%
Rattus norvegicus [36]
  ID/organ: 0.465%
